Measured values pooled from the literature.
Each line is one published result; the experiments were not run side by side.
Target: Maternal embryonic leucine zipper kinase (MELK, Homo sapiens, UniProt Q14680)

Cn1cc(-c2cc(F)cc(N3CCn4c(cc5c4CCCC5)C3=O)c2CO)cc(Nc2ccc(N3CCN(C4COC4)CC3)cn2)c1=O
inhibition (enzyme activity; inhibitor; 0.1 µM): 16%

Cn1cncc1[C@@](O)(COc1ccc(C#N)cc1-c1ccc(OC(F)(F)F)cc1)c1ccc(C#N)cc1
remaining binding (cell-free assay; competition with immobilised ligand; 1 µM): 79%

O=c1[nH]c2ccccc2n1C1CCN(Cc2ccc(-c3[nH]c4cc5ncnc5cc4nc3-c3ccccc3)cc2)CC1
remaining signal (cell-free assay; 0.5 µM): 110%

Cc1nn(C)cc1-c1nc2c(N3CCN(Cc4ccc(Cl)cc4)CC3)c(Cl)cnc2[nH]1
remaining binding (binding; competition with immobilised ligand; 1 µM): 100%

CC(C)(C)c1cc(C=C(C#N)C#N)cc(Br)c1O
remaining activity (enzyme activity; inhibitor; 0.5 µM): 91.6%

Cn1cc(-c2cccc(N3CCc4c(sc5c4CC(C)(C)C5)C3=O)c2CO)cc(Nc2ccncn2)c1=O
inhibition (enzyme activity; inhibitor; 1 µM): 5%

COc1cc(Nc2ncc(F)c(Nc3ccc4c(n3)NC(=O)C(C)(C)O4)n2)cc(OC)c1OC
inhibition (binding; competition with immobilised ligand; 10 µM): 71%

COc1ncccc1-c1cnn2ccc(N3CCN(C(=O)OC(C)C)CC3)nc12
remaining binding (binding; competition with immobilised ligand; 1 µM): 97%

N#CC1(c2ccccn2)CCN(Cc2cc(C(=O)O)c(=O)n3ccccc23)CC1
remaining binding (cell-free assay; competition with immobilised ligand; 1 µM): 55%
